≈ marks a conversion by molar mass, not a printed value.
Columns and labels:
[1] = system: Enterobacter cloacae; experiment: Minimum inhibitory concentration against Enterobacter cloacae A13(inoculum, 10e5 cfu per spot); type: functional; conditions: in the assay text read “10e2 cfu per spot” for “10e5 cfu per spot”
[2] = system: Pseudomonas aeruginosa; experiment: Minimum inhibitory concentration against Pseudomonas aeruginosa A21 (inoculum, 10e5 cfu per spot); type: functional
How it was run: (§1)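 MIC in µg/mL, determined in Jewell and Permain growth medium with spot inoculation at 10^5 cfu per spot.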

[3] = Minimum inhibitory concentration against Staphylococcus aureus A5(inoculum, 10e5 cfu per spot); type: functional; how it was run: as §1
[4] = system: Proteus mirabilis; experiment: Minimum inhibitory concentration against Proteus mirabilis A18 (inoculum, 10e5 cfu per spot); type: functional; how it was run: as §1
[5] = system: Serratia marcescens; experiment: Minimum inhibitory concentration against Serratia marcescens A16 (inoculum, 10e5 cfu per spot); type: functional; how it was run: as §1
[6] = system: Streptococcus pyogenes; experiment: Minimum inhibitory concentration against Streptococcus pyogenes (inoculum, 10e5 cfu per spot) A1; type: functional; how it was run: as §1
[7] = system: Staphylococcus aureus; experiment: Minimum inhibitory concentration against Staphylococcus aureus A6 (inoculum, 10e5 cfu per spot); type: functional; how it was run: as §1
[8] = system: Escherichia coli; experiment: Minimum inhibitory concentration against Escherichia coli A8 (inoculum, 10e5 cfu per spot); type: functional; how it was run: as §1
[9] = system: Klebsiella aerogenes; experiment: Minimum inhibitory concentration against Klebsiella aerogenes X5L (inoculum, 10e4 cfu per spot); type: functional
How it was run: (§2)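 MIC in µg/mL, determined in Jewell and Permain growth medium with spot inoculation at 10^4 cfu per spot. P99 is described as a constitutive type I lactamase producer.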

[10] = system: Escherichia coli; experiment: Minimum inhibitory concentration against Escherichia coli X4 (inoculum, 10e4 cfu per spot)
[11] = system: Enterobacter cloacae; experiment: Minimum inhibitory concentration against Enterobacter cloacae P99 (inoculum, 10e4 cfu per spot); type: functional; how it was run: as §2
[12] = system: Staphylococcus aureus; experiment: Minimum inhibitory concentration against Staphylococcus aureus A4 (inoculum, 10e5 cfu per spot); type: functional; how it was run: as §1
[13] = system: Klebsiella aerogenes; experiment: Minimum inhibitory concentration against Klebsiella aerogenes X6 (inoculum, 10e4 cfu per spot); type: functional; how it was run: as §2
[14] = system: Enterobacter cloacae; experiment: Minimum inhibitory concentration against Enterobacter cloacae A13 (inoculum, 10e5 cfu per spot); type: functional; how it was run: as §1
[15] = system: Escherichia coli; experiment: Minimum inhibitory concentration against Escherichia coli DCO (inoculum, 10e4 cfu per spot); type: functional; how it was run: as §2
[16] = system: Escherichia coli; experiment: Minimum inhibitory concentration against Escherichia coli DC2 (inoculum, 10e4 cfu per spot); type: functional; how it was run: as §2
[17] = system: Enterobacter cloacae; experiment: Minimum inhibitory concentration against Enterobacter cloacae P99 (inoculum, 10e4 cfu per spot)(type I lactamase producer); type: functional; how it was run: as §2
[18] = system: Proteus mirabilis; experiment: Minimum inhibitory concentration against Proteus mirabilis A18(inoculum, 10e5 cfu per spot); type: functional; how it was run: as §1
[19] = system: Escherichia coli; experiment: Minimum inhibitory concentration against Escherichia coli TEM X3 (inoculum, 10e4 cfu per spot)(TEM I type lactamase producer)
[20] = system: Klebsiella pneumoniae; experiment: Minimum inhibitory concentration against Klebsiella pneumoniae A24 (inoculum, 10e5 cfu per spot); type: functional; how it was run: as §1
[21] = system: Proteus vulgaris; experiment: Minimum inhibitory concentration against Proteus vulgaris Pv9 (inoculum, 10e5 cfu per spot)

| Structure (SMILES) | MIC [2] [µg/mL] | MIC [4] [µg/mL] | MIC [5] [µg/mL] | MIC [6] [µg/mL] | MIC [7] [µg/mL] | MIC [8] [µg/mL] | MIC [9] [µg/mL] | MIC [10] [µg/mL] | MIC [11] [µg/mL] | MIC [12] [µg/mL] | MIC [13] [µg/mL] | MIC [14] [µg/mL] | MIC [15] [µg/mL] | MIC [16] [µg/mL] | MIC [17] [µg/mL] | MIC [19] [µg/mL] | MIC [20] [µg/mL] | MIC [21] [µg/mL] | further results |
| --- | --- | --- | --- | --- | --- | --- | --- | --- | --- | --- | --- | --- | --- | --- | --- | --- | --- | --- | --- |
| CC1=C(C(=O)OC(c2ccccc2)c2ccccc2)N2C(=O)[C@@H](Nc3nc4ccccc4[nH]3)C2SC1 (stereo not given in full) | > 1000 | 8 (≈ 16.1 µM) | 200 (≈ 403 µM) | 40 (≈ 80.5 µM) | 40 (≈ 80.5 µM) | 8 (≈ 16.1 µM) |  |  |  |  |  |  |  |  |  |  |  |  | MIC [1]: 8 µg/mL (≈ 16.1 µM); MIC [3]: 8 µg/mL (≈ 16.1 µM) |
| CC(=O)OCC1=C(C(=O)OC(c2ccccc2)c2ccccc2)N2C(=O)[C@@H](Nc3nc4cc(CC#N)ccc4[nH]3)C2SC1 (stereo not given in full) | > 256 | 64 (≈ 108 µM) | 64 (≈ 108 µM) | 0.5 (≈ 0.842 µM) | 1 (≈ 1.68 µM) | 0.5 (≈ 0.842 µM) | 128 (≈ 216 µM) | 0.25 (≈ 0.421 µM) | 1 (≈ 1.68 µM) | 256 (≈ 431 µM) | 0.5 (≈ 0.842 µM) | > 256 | 0.5 (≈ 0.842 µM) | < 0.03 | 256 (≈ 431 µM) | 4 (≈ 6.74 µM) | 0.5 (≈ 0.842 µM) | > 256 |  |
| CO/N=C(\C(=O)N[C@@H]1C(=O)N2C(C(=O)O)=C(COC(C)=O)CS[C@H]12)c1csc(N)n1 [CEFOTAXIME] | 128 (≈ 281 µM) | 0.06 (≈ 0.132 µM) | 0.25 (≈ 0.549 µM) | 0.03 (≈ 0.0659 µM) | 4 (≈ 8.78 µM) | 0.25 (≈ 0.549 µM) | 4 (≈ 8.78 µM) | 0.06 (≈ 0.132 µM) | 0.03 (≈ 0.0659 µM) | 32 (≈ 70.3 µM) | 0.06 (≈ 0.132 µM) | 256 (≈ 562 µM) | 0.03 (≈ 0.0659 µM) | 0.002 (≈ 0.00439 µM) | 32 (≈ 70.3 µM) | 0.06 (≈ 0.132 µM) | 0.06 (≈ 0.132 µM) | 0.5 (≈ 1.1 µM) |  |

Further lines, with some results ahead:

| MIC [2] [µg/mL] | MIC [4] [µg/mL] | MIC [5] [µg/mL] | MIC [6] [µg/mL] | MIC [7] [µg/mL] | MIC [8] [µg/mL] | MIC [9] [µg/mL] | MIC [10] [µg/mL] | MIC [11] [µg/mL] | MIC [12] [µg/mL] | MIC [13] [µg/mL] | MIC [14] [µg/mL] | MIC [15] [µg/mL] | MIC [16] [µg/mL] | MIC [17] [µg/mL] | MIC [19] [µg/mL] | MIC [20] [µg/mL] | MIC [21] [µg/mL] | Structure (SMILES) | further results |
| --- | --- | --- | --- | --- | --- | --- | --- | --- | --- | --- | --- | --- | --- | --- | --- | --- | --- | --- | --- |
| ≥ 128 |  | 64 (≈ 115 µM) | 2 (≈ 3.61 µM) | 2 (≈ 3.61 µM) | 2 (≈ 3.61 µM) | ≥ 128 | 0.25 (≈ 0.451 µM) | 2 (≈ 3.61 µM) | 8 (≈ 14.4 µM) | 2 (≈ 3.61 µM) | ≥ 128 | 0.5 (≈ 0.902 µM) | < 0.03 | ≥ 128 | 2 (≈ 3.61 µM) | 1 (≈ 1.8 µM) | 64 (≈ 115 µM) | CC(=O)OCC1=C(C(=O)OC(c2ccccc2)c2ccccc2)N2C(=O)[C@@H](Nc3nc4ccccc4[nH]3)C2SC1 (stereo not given in full) | MIC [18]: 4 µg/mL (≈ 7.21 µM) |
| ≥ 128 | 4 (≈ 6.38 µM) | ≥ 128 | 0.5 (≈ 0.798 µM) | 1 (≈ 1.6 µM) | 1 (≈ 1.6 µM) | ≥ 128 | 0.5 (≈ 0.798 µM) | 1 (≈ 1.6 µM) | 8 (≈ 12.8 µM) | 2 (≈ 3.19 µM) | ≥ 128 | 0.5 (≈ 0.798 µM) | < 0.03 | ≥ 128 | 4 (≈ 6.38 µM) | 1 (≈ 1.6 µM) | ≥ 128 | Cc1nnc(SCC2=C(C(=O)OC(c3ccccc3)c3ccccc3)N3C(=O)[C@@H](Nc4nc5ccccc5[nH]4)C3SC2)s1 (stereo not given in full) |  |
